Measured values taken from ChEMBL document CHEMBL2321852, “Optimized S-trityl-L-cysteine-based inhibitors of kinesin spindle protein with potent in vivo antitumor activity in lung cancer xenograft models” (J Med Chem, 2013).
The source made the active and inactive calls. No cut-off for these calls is given here.

Experiments:
Mus musculus = experiment: Toxicity in NMRI nu/nu mouse xenografted with human LXFS 538 cells assessed as mortality at 8 to 10 mg/kg, ip; format: organism-based; parameters: dose 8-10 mg/kg, route intraperitoneal; conditions: in vivo
LXFS 538 = experiment: Antitumor activity against human LXFS 538 cells xenografted in NMRI nu/nu mouse assessed as tumor regression at 6 mg/kg, ip measured on day 13; format: functional, organism-based; parameters: dose 6 mg/kg
Procedure, shortened: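 LXFS 538 xenograft fragments were implanted in female NMRI nu/nu mice, which were randomized at 50–250 mm3. Dosing was ip in 10% ethanol/10% cremophor/80% D5W: 10 mg/kg on days 0 and 4, then 6 mg/kg on days 7, 20 and 24. Caliper volume was (ab²)×0.5, measured twice weekly; body weight was recorded twice weekly.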

[1] = Clearance in mouse at 5 mg/kg, iv by LC-MS/MS analysis; format: ADME, organism-based; parameters: dose 5 mg/kg, route intravenous; conditions: in vivo
[2] = AUClast in mouse at 5 mg/kg, iv by LC-MS/MS analysis; format: ADME, organism-based, Plasma; parameters: time 0 - last, dose 5 mg/kg, route intravenous; conditions: plasma
[3] = Volume of distribution in mouse at 5 mg/kg, iv by LC-MS/MS analysis; format: ADME, organism-based; parameters: dose 5 mg/kg, route intravenous; conditions: in vivo
[4] = Initial plasma concentration in mouse at 5 mg/kg, iv by LC-MS/MS analysis; format: ADME, organism-based; parameters: dose 5 mg/kg, route intravenous; conditions: plasma
[5] = Half life in mouse at 5 mg/kg, iv by LC-MS/MS analysis; format: ADME, organism-based; parameters: dose 5 mg/kg, route intravenous; conditions: in vivo
[6] = AUClast in mouse at 5 mg/kg, po by LC-MS/MS analysis; format: ADME, organism-based, Plasma; parameters: time 0 - last, dose 5 mg/kg, route oral; conditions: plasma
[7] = Cmax in mouse at 5 mg/kg, po by LC-MS/MS analysis; format: ADME, organism-based; parameters: dose 5 mg/kg, route oral; conditions: in vivo
[8] = Tmax in mouse at 5 mg/kg, po by LC-MS/MS analysis; format: ADME, organism-based; parameters: dose 5 mg/kg, route oral; conditions: in vivo

With `Cc1ccc(C(=O)N(CCCN)[C@@H](c2nc3cc(Cl)ccc3c(=O)n2Cc2ccccc2)C(C)C)cc1` [ISPINESIB] the Activity (Mus musculus) was “Toxic”, the Activity (LXFS 538) was “Active” and the clearance [1] was 20.5 mL/min/kg. The AUC(0-t) [2] was 3100 ng·h/mL, the Vd [3] was 2.5 L/kg and the C0 [4] was 2000 ng/mL. The half-life [5] was 4.1 h, the AUC(0-t) [6] was 1500 ng·h/mL and the Cmax [7] was 300 ng/mL. For the same compound, the Tmax [8] was 2.7 h.
